Experimental data published in PMC3923374 (Analytical biochemistry, 2013).

Tests used:
[1] = target: sigma-1 receptor (Cavia porcellus, UniProt Q60492); experiment: radioligand competition with [3H]; format: binding; conditions: read-out: Ki for sigma-1 receptors
[2] = target: T1, sigma-2 receptor (Rattus norvegicus, UniProt Q5U3Y7); experiment: radioligand competition with [3H]RHM-1 in rat liver membranes; format: binding; conditions: read-out: Ki for sigma-2 receptors
T1 sequence (Q5U3Y7 1-176): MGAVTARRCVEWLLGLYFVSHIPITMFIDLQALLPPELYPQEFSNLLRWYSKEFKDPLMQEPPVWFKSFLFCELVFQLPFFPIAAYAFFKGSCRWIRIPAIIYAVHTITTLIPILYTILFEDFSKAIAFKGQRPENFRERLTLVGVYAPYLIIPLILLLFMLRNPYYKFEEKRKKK
Outline: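 Rat liver membrane homogenate (~300 μg protein) in 50 mM Tris-HCl, pH 8.0, incubated 60 min at 25°C with 1 nM [³H]RHM-1 (80 Ci/mmol) and test compound at 0.1 nM–10 μM. Stopped with cold 10 mM Tris-HCl/150 mM NaCl, pH 7.4, filtered onto glass-fiber filters presoaked 1 h in 50 mM Tris-HCl, washed three times ice-cold, scintillation counted. Nonspecific binding: 10 μM haloperidol.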

Chain of sigma-1 receptor (Q60492 whole entry): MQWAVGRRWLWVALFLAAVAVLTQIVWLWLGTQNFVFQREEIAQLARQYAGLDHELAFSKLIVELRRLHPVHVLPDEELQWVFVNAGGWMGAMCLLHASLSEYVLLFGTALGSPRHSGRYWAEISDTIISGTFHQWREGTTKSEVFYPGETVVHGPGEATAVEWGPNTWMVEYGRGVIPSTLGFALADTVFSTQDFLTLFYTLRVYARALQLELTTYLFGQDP

`O[C@@H](CN1[C@@H]2CC[C@H]1CC(c1ccccc1)C2)c1cccc(Br)c1` (some centres unmarked) [RHM-138] was tested. Which Ki [1] did it give?
Its Ki is 544 nM.

What about the Ki [2] of the same molecule?
The Ki was 12.3 nM.
